# Source: PubChem
# 697 NFkB inh – inhibitors of the PMA/ionomycin-induced NF-kB reporter in 697 B cells; 697 B-cell NF-kB luciferase reporter, 16 h; inhibition, % at 4 µM; actives 0.33% (n = 330,000); AID 435022; in the data active = inhibition above about 35%
# IMP-1 inhibitor – inhibitors of Pseudomonas aeruginosa IMP-1 metallo-beta-lactamase; purified IMP-1, nitrocefin hydrolysis, epi-absorbance fluorescence; inhibition, % at 5.6 µM; actives 0.45% (n = 290,000); AID 1556;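 active = inhibition above the mean plus 3 SD of all compounds in the same screening run, cut at about 4.5% in these data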;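 note: 0% = IMP-1 with DMSO and 100% = DMSO wells lacking enzyme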
#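 Material – recombinant IMP-1 enzyme, purified · Amount – IMP-1 0.2 nM before substrate addition · Medium – HEPES buffer pH 7.1 with ZnSO4 and Brij 35 · Timing – 25 °C, 15 min preincubation, 25 min reaction · Measured by – plate fluorescence quenching by hydrolysis product, ex 480/em 530 nm · Read-out – percent enzyme inhibition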
# Mdm2-MdmX inh – inhibitors of human Mdm2/MdmX interaction; inhibition, % at 8 µM; actives 3% (n = 330,000); O15151+Q00987; SaOS-2 split-luciferase Mdm2/MdmX complementation, luminescence;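 active = inhibition of at least 50% at 8 µM in the primary screen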
# Target sequence (O15151 whole entry, looked up): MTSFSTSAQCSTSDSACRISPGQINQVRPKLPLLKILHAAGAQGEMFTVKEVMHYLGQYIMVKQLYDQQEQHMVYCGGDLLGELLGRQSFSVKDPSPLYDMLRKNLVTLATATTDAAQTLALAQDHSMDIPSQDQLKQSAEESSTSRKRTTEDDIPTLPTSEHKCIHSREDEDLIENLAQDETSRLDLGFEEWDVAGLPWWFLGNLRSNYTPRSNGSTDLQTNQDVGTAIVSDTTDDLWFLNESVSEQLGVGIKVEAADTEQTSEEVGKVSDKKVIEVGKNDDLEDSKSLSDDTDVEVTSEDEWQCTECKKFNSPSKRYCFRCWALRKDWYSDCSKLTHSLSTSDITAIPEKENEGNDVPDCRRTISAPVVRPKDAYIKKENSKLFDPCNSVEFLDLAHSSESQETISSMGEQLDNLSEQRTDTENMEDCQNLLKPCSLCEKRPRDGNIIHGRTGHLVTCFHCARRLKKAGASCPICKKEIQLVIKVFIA
# Target sequence (Q00987 whole entry, looked up): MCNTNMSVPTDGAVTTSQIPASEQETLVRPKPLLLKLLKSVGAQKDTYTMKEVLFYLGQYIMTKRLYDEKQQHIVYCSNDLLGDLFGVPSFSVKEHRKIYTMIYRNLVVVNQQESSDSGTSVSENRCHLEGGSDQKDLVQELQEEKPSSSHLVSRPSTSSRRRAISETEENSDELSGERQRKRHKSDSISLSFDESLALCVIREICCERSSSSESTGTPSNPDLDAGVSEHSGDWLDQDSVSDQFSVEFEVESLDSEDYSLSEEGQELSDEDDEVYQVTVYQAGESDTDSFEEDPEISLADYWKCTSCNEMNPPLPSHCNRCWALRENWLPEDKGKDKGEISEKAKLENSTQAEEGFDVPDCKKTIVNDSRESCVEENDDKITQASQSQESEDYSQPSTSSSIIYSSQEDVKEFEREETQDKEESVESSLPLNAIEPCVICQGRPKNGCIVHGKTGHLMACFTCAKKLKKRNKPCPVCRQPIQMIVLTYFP
# aSyn UTR inh – 5' untranslated region of α-synuclein, MLPCN primary screen; alpha-synuclein 5'UTR reporter, inhibitor activity; AID 1813; actives 0.82% (n = 300,000); inhibition, % (tested at 7.5 µM); in the data active = inhibition above about 60%; inconclusive = no clear call, values can overlap the other calls;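 note: H4 neuroglioblastoma cells stably carrying SNCA 5'UTR luciferase fusion; 0% = DMSO wells and 100% = positive control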
# VIM-2 inhibitor – inhibitors of Pseudomonas aeruginosa VIM-2 metallo-beta-lactamase; purified VIM-2, nitrocefin hydrolysis, epi-absorbance fluorescence; inhibition, % at 5.6 µM; AID 1527; actives 0.89% (n = 290,000);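 active = inhibition above the mean of all tested compounds plus 3 SD, cutoff set per screening run, cut at about 7.5% in these data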;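 note: red hydrolysis product quenches plate fluorescence so inhibitors raise well fluorescence; 0% = enzyme with DMSO and 100% = DMSO without enzyme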
# Jurkat NFkB inh – inhibitors of the PMA/ionomycin-induced NF-kB reporter in Jurkat cells. inhibition, % at 4 µM. PMA/ionomycin-induced NF-kB luciferase reporter, luminescence. actives 0.53% (n = 330,000). AID 435003; in the data active = inhibition above about 50%
# Mdm2-MdmX conf – confirmation of human Mdm2/MdmX interaction inhibitors | Mdm2-MdmX binding, luminescent assay | actives 55% (n = 10,000) | shares compounds with Mdm2-MdmX inh | inhibition, % at 8 µM; in the data active = inhibition above about 40%
# FLuc counter – counter-screen for Mdm2/MdmX inhibitors: full-length luciferase. shares compounds with Mdm2-MdmX inh. SaOS-2 full-length luciferase counterscreen, luminescence. inhibition, % at 8 µM. actives 77% (n = 6,200). AID 504607;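 active = mean inhibition at 8 µM reaching about 37%, which flags the compound as non-specific, limit read from the data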;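 note: p53-null SaOS-2 cells with luciferase driven by a doxycycline-inducible promoter; compound on cells about two nights before reading with doxycycline added after day one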
# Starred values were filed as active, the others as inactive; ? = inconclusive; · = not tested or not shown. Only some compounds are listed: those with a hit (about 4.7% of all), similar ones and a draw of the others.
SMILES,697 NFkB inh,IMP-1 inhibitor,Mdm2-MdmX inh,aSyn UTR inh,VIM-2 inhibitor,Jurkat NFkB inh,Mdm2-MdmX conf,others
COc1cccc(C2CC(=O)Nc3cc4c(cc32)OCCO4)c1OC(C)C (configuration not stated),-5.9,-2.7,23.1,·,0.9,13.7,·,
CSCCC(NC(=O)c1ccco1)C(=O)OCC(=O)N1c2ccccc2NC(=O)C1(C)C (configuration not stated),0.7,·,5.2,·,·,-7.6,·,
CN1CCN(CCc2nc3cc(NC(=O)COc4ccc(Cl)cc4)ccc3n2C)CC1,-19.4,-3.9,4.7,15.9,-1.2,-6.6,·,
Clc1ccc(C2=Nn3c(nnc3-c3n[nH]c4c3CCC4)SC2)cc1,-11.1,-4.0,85.3*,58.3,2.3,39.5,68.5*,FLuc counter=44.5*
COc1ccc2c(C#CCCO)c(-c3ccc(S(C)(=O)=O)cc3)sc2c1,-20.8,·,41.9,·,·,7.9,·,
COc1cc(CNS(=O)(=O)CCl)cc(OC)c1OC,7.4,·,-8.4,·,·,-2.3,·,
O=C(Nc1cccc(S(=O)(=O)N2CCCCC2)c1)c1ccccc1NS(=O)(=O)c1ccc(F)cc1,-23.3,-0.6,89.1*,-29.3,-0.8,14.9,70.6*,FLuc counter=111.5*
CCN(CC)C(=O)Oc1ccc(Cl)c2cccnc12,22.1,-1.8,4.4,22.7,-2.4,9.6,·,
O=C(CCCN1C(=O)/C(=C\c2cccs2)SC1=S)Nc1ccc(O)cc1,-1.4,-2.0,77.8*,-44.1,-1.6,-7.6,70.9*,FLuc counter=31.8
Cc1ccc(-n2nc(C(=O)O)c(O)cc2=O)cc1,1.3,-2.2,5.5,-5.1,-1.8,2.4,·,
C/C(=N\NC(=O)c1nnn(-c2nonc2N)c1CSc1ccc(C)cc1)c1ccco1,-11.1,-4.5,62.1*,-1.6,-4.1,-22.0,0.1,
COc1ccc(C(=O)Oc2c(CN3CCOCC3)cc(Cl)c3cccnc23)cc1OC,11.4,-2.3,60.2*,30.8,-6.3,4.6,36.9,
NCC12CC3CC(C1)CC(c1ccc(Cl)cc1)(C3)C2,12.0,-2.9,96.4*,14.7,-4.9,24.4,27.9,
CCC(C)N1CCC2(CC1)N=c1c(c3c4c5c(C)c(O)c3c(O)c1=NC(=O)C(C)=CC=C[C@H](C)[C@H](O)[C@@H](C)[C@@H](O)[C@@H](C)[C@H](OC(C)=O)[C@H](C)[C@@H](OC)C=CO[C@@](C)(O5)C4=O)N2 (some centres not stated),16.5,·,17.0,·,·,13.0,·,
CCN1C(=O)c2cccc3c(S(=O)(=O)Nc4ccc(OC)cc4OC)ccc1c23,-5.2,-2.8,26.2,-12.9,-3.5,-1.5,·,
CCOC(=O)C1CCCN(C(c2ccccn2)c2c(C)[nH]c3ccccc23)C1 (configuration not stated),-1.1,-2.5,52.8*,16.6,-1.6,-4.1,3.7,
O=C(NCC1CCCO1)c1ccc2c(=O)n(Cc3cccc(Br)c3)c(=S)[nH]c2c1 (configuration not stated),-1.9,-4.0,58.1*,6.9,-1.2,1.0,30.1,
CCn1cc(Cl)c(C(=O)N2N=C(c3ccc4ccccc4c3)CC2c2ccccc2O)n1 (configuration not stated),3.0,-1.6,69.0*,-12.1,-1.8,-8.3,40.5*,FLuc counter=56.7*
COc1ccc(C)c2sc(N(CCN(C)C)C(=O)/C=C/c3cccs3)nc12,-2.0,0.7,64.9*,19.5,0.9,-16.1,27.0,
O=[N+]([O-])c1ccccc1-c1ccc(/C=N/n2cnnc2)o1,23.5,-3.4,-10.2,-35.3,3.0,8.9,·,
Cc1ccc(-n2c(C)c([N+](=O)[O-])c3ccc(O)c(CN(C)C)c32)cc1,-37.2,-2.2,85.1*,8.3,-2.2,18.6,80.0*,FLuc counter=54.3*
CC(C)C(NC(=O)C(C)N1C(=O)c2ccccc2C1=O)c1ccccc1 (configuration not stated),7.8,-0.9,4.1,0.5,-1.5,5.4,·,
Oc1c(C=Nc2ccccc2)sc2ccccc12,-161.1,-1.7,8.7,-65.2,1.1,-23.7,·,
COc1cc(/C=C/C(=O)CC(=O)/C=C/c2ccc(O)c(OC)c2)ccc1O,-36.5,17.8*,54.5*,-84.7,-1.2,6.8,7.5,
CCOC(=O)c1c(NC(=O)C2COc3ccccc3O2)sc2c1CC(C)(C)NC2(C)C (configuration not stated),-0.6,0.5,83.5*,-10.4,1.2,-21.5,52.3*,FLuc counter=61.1*
SMILES,697 NFkB inh,IMP-1 inhibitor,Mdm2-MdmX inh,aSyn UTR inh,VIM-2 inhibitor,Jurkat NFkB inh,Mdm2-MdmX conf,others
COc1ccc(C2C(C(=O)c3cccs3)=C(O)C(=O)N2c2nncs2)cc1 (configuration not stated),-16.9,-2.4,6.5,-108.0,5.2,-18.5,·,
CCN(c1ccc(OC)cc1)S(=O)(=O)c1nnc(NC(=O)c2ccc(C)cc2)s1,-10.1,-1.3,5.5,-10.5,-1.3,-10.5,·,
Cc1cc(C(=O)CN2C(=O)CCC2=O)c(C)n1Cc1ccccc1,-12.7,0.9,-15.4,-9.9,0.9,10.1,·,
COc1ccc(/C=N/NC(=O)C(Cc2c[nH]c3ccccc23)NC(=O)OCC(C)C)cc1[N+](=O)[O-] (configuration not stated),16.3,-1.2,33.8,22.2,-4.7,3.0,·,
CCOc1ccc(NC(=O)CSc2ccc3nnc(-c4ccccn4)n3n2)cc1,-4.3,-2.4,-4.9,2.0,-2.5,2.3,·,
Nc1c(C(=O)Nc2ccc(F)cc2)sc(=S)n1-c1ccccc1F,-16.0,0.9,71.6*,-84.1,0.3,-30.0,2.8,
CCCCn1c(N)c(N(CC(C)C)C(=O)c2ccc(OCC3CCCO3)cc2)c(=O)[nH]c1=O (configuration not stated),-4.0,·,12.5,8.6,·,-16.3,·,
COc1cccc(-c2nc(CS(=O)(=O)CC(=O)Nc3ccc(C(C)=O)cc3)c(C)o2)c1,8.9,-1.5,27.7,5.2,-5.3,-7.8,·,
Cc1ccccc1CS(=O)(=O)c1nnc([C@H](CC(C)C)NC(=O)OC(C)(C)C)o1,-34.1,-3.1,74.5*,7.7,-4.4,29.9,78.7*,FLuc counter=0.6
CN(CC(=O)Nc1ccccc1Br)C(=O)c1sccc1-c1ccccc1,-7.9,·,-19.8,·,·,0.0,·,
Cc1nnc(N2C(=O)c3cccc4c([N+](=O)[O-])ccc(c34)C2=O)s1,18.5,-5.3,60.8*,-18.6,6.1,11.4,37.5,
Cc1c(/C=C/C(=O)c2ccccc2)cnn1C,-24.2,-1.9,-12.2,-122.7,-1.2,-11.6,·,
CCNC(=O)/C(C#N)=C/c1c(N2CCCCCC2)nc2ccccn2c1=O,0.7,-1.3,-7.4,31.0,1.5,-1.0,·,
Cc1c(CCC(C)C)c(=O)n2c([nH]c3ccccc32)c1C#N,-16.2,-4.0,72.6*,36.4,-3.1,12.7,53.1*,FLuc counter=44.8*
Cc1ccc(SCc2cc(=O)[nH]c(/N=C(\N)Nc3cccc4ccccc34)n2)cc1,-10.2,-0.6,15.2,4.1,-1.3,-16.2,·,
CCOc1cc(-c2c(C#N)c(N)nc3c2CCCC3C)ccc1O (configuration not stated),-10.4,-2.1,46.2,21.5,2.3,0.3,·,
Cc1ccc(NC(=O)CC2S/C(=N/N=C/C=C/c3ccccc3)NC2=O)cc1Cl (configuration not stated),-19.5,-3.8,54.0*,-12.6,-3.2,-11.6,6.8,
CN(C)c1ccc(Sc2nnc(NC(=O)Nc3ccc(Cl)cc3Cl)s2)cc1,-4.2,-1.8,79.3*,-0.9,-2.2,3.0,1.1,
CC(Oc1ccc2ccc(=O)oc2c1)C(=O)NCCCn1ccnc1 (configuration not stated),-4.1,-1.3,-4.2,2.2,0.4,2.6,·,
